Laboratory results from PubChem BioAssay.
Activity calls are given as the source filed them.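 How the source made its calls, unless noted: active means inhibition of the reporter signal at or above 50%; inactive means inhibition below 50%.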

How the values were obtained:
[1] = inhibitors of TNFa-induced NFkB p65 translocation, primary screen, imaging, HUVEC, MLSMR starter and 10KST1 sets (AID 438;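 active means inhibition above 20% together with a positive visual image hit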;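 further: compound added about 3h40 before a 20 min TNFalpha stimulation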;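 on inhibition: signal is the nuclear over cytoplasmic p65 intensity ratio per well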); conditions: HUVEC TNFa-induced p65 nuclear translocation; cell count: measured here: nuclei count (cytotoxicity indicator), at 2.08 µM; inhibition: at 2 µM, stronger effect = higher value, 0% TNFa-plus-vehicle, 100% no-TNFa wells
[2] = reduction of polyQ htt aggregates in cells – imaging, exon1htt(103Q)mCFP cells, high-content imaging, primary screen (AID 483;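 active means visual image review flags a hit and inhibition of aggregation exceeds 20%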;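 further: compound exposure lasted 3 days before fixation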;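 on nuclei count: percent of the per-plate median nuclei count of sample wells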); conditions: exon1htt(103Q)mCFP cell line, aggregate imaging, at 2 µM; inhibition of aggregation: stronger effect = higher value; nuclei count: measured here: cell count, toxicity
[3] = endothelial E-selectin expression blockers – imaging, HUVEC, immunofluorescence, MLSMR starter and 10KST1 sets, primary screen (AID 487;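 active means visually confirmed hit in the image check and inhibition above 20%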;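 on inhibition: signal is fraction of cell area covered by stained E-selectin grains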;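 on nuclei count: 100% = median nuclei count of all wells on the same plate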); conditions: HUVEC TNFalpha-induced E-selectin immunofluorescence imaging, at 2 µM; inhibition: stronger effect = higher value; nuclei count: measured here: cell number, toxicity
[4] = biological target: Voltage-gated potassium channel subunit beta-2 (Rattus norvegicus) (UniProt P62483); experiment: inhibitors of rat Kvbeta2 reductase activity – biochemical, NADPH fluorescence, primary screen (AID 622;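 active means fluorescence slope higher than the sample average by over 3 SD, cut at about -0.22 in these data, passing the limit was not always enough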;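 further: slope of raw intensity against log time taken from 70 to 1610 s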); conditions: recombinant KvBeta, 4-cyanobenzaldehyde reduction, at 10 µM, stronger effect = higher value
[5] = biological target: Voltage-gated potassium channel subunit beta-2 (Rattus norvegicus) (UniProt P62483); experiment: enhancers of rat Kvbeta2 NADPH turnover – biochemical, NADPH fluorescence, primary screen (AID 623;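 active means NADPH fluorescence slope more negative than the mean of all samples by about 3 SD, 99.7% confidence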;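 further: fluorescence intensity change per second fitted from 20 to 320 s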); conditions: Recombinant KvBeta, NADPH fluorescence decrease slope, 10 min; at 10 µM; stronger effect = lower value
[6] = biological target: Alpha-2C adrenergic receptor (Homo sapiens) (UniProt P18825); experiment: compounds altering alpha2C-coupled GIRK flux – cell-based, HEK293 alpha2C/GIRK1/2, thallium flux, primary screen (AID 624;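 active means fluorescence slope after compound addition differing from the mean of all screened samples at 99.7% confidence, in either direction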;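 further: slope of fluorescence ratio to pre-addition baseline per second over 15 to 24 s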); conditions: thallium flux BTC fluorescence, at 10 µM, actives lie on both sides
[7] = inhibitors of larval lipid processing in zebrafish, primary screen, whole organism, PED6 fluorescence, gall bladder and intestine (AID 686;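 active means a full or partial loss of lipid-probe fluorescence in the fish gall bladder, intestine or both, judged by eye; inactive means no fluorescence loss, or compound toxic to the fish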;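 further: larvae 5 to 7 days old with five fish per well; signal comes from phospholipase A2 cleavage of quenched PED6 carried via bile; overnight exposure to compound and PED6 before scoring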); conditions: Zebrafish larvae PED6 lipid processing, fluorescence scoring; screened at 20 µM (by protocol)
Outline: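 system = live zebrafish larvae aged 5-7 days, whole organism | probe or stimulus = ingested quenched lipid PED6 at 100 nM | doses = 20 µM single dose | timing = overnight exposure | detection = fluorescence microscopy with visual scoring of gall bladder and intestine | read-out = visual per-well fluorescence inhibition score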

[8] = blockers of RIG-like receptor reporter activation – cell-based, Sendai virus stimulus, luciferase, 10K MLSCN set, TLR/RLR signaling modifier project, primary screen (AID 602276;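 active means inhibition at or above 50% at 10 µM; inactive means inhibition below 50%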;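 further: firefly luciferase from ISG56 promoter only with Renilla not read in this screen; 0% = Sendai virus plus DMSO and 100% = medium plus DMSO without virus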); conditions: HEK293 RL24 IRF3 luciferase reporter, at 10 µM, stronger effect = higher value
[9] = TLR3 IRF3 reporter activation blockers – cell-based, poly I:C stimulus, luciferase, 10K MLSCN set, primary screen (AID 602277); conditions: HEK293-TLR3 RL24 IRF3 luciferase reporter, at 10 µM, stronger effect = higher value

Chain of Voltage-gated potassium channel subunit beta-2 (Rattus norvegicus) (P62483 whole entry, looked up): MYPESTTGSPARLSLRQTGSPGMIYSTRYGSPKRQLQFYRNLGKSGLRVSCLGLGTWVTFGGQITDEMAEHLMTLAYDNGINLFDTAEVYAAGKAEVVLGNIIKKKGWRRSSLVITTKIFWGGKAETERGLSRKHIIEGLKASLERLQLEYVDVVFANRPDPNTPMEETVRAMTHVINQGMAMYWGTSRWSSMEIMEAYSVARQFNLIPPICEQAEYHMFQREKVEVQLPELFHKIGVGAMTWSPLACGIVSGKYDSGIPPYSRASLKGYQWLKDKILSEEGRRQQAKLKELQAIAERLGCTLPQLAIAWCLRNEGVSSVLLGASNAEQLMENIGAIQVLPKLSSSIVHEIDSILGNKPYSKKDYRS
Chain of Alpha-2C adrenergic receptor (Homo sapiens) (P18825 whole entry, looked up): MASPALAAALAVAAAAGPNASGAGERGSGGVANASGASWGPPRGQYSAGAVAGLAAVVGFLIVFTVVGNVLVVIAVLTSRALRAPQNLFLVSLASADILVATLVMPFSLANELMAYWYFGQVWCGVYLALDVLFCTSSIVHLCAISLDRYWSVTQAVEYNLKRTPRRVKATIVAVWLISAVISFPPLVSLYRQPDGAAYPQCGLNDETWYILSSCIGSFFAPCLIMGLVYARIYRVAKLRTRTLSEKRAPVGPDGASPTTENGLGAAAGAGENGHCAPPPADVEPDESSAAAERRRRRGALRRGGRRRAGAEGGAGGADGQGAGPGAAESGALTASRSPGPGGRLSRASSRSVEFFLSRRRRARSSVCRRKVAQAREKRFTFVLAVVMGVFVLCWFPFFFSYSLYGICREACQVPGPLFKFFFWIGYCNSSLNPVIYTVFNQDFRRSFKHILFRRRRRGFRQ

COC(=O)c1[nH]c2ccc(C)cc2c1NC(=O)CN1CCN(C(=O)c2ccccc2)CC1
102%: nuclei count [3]
330: cell count [1]
inactive: inhibition [1] -4% | inhibition of aggregation [2] 3% | inhibition [3] -26.1% | fluorescence slope [4] -0.306 | NADPH fluorescence slope [5] -3.3e-05 | slope [6] 0.00437 | outcome [7] | inhibition [8] 18.9% | inhibition [9] 14.6%
99.5%: nuclei count [2]

O=C(COc1ccc(S(=O)(=O)NC2CCCCC2)cc1)NCc1ccccn1
400: cell count [1]
101%: nuclei count [2]
107%: nuclei count [3]
inactive: inhibition [1] -5.1% | inhibition of aggregation [2] -2.7% | inhibition [3] -8.3% | fluorescence slope [4] -0.401 | NADPH fluorescence slope [5] -1.8e-06 | slope [6] 0.00588 | outcome [7] | inhibition [8] -5.78% | inhibition [9] 1.29%

COc1ccc(OCCOC(=O)c2cccc(-n3cnnn3)c2)cc1
inactive: inhibition [1] 4.4% | inhibition of aggregation [2] 8.2% | inhibition [3] -5.5% | fluorescence slope [4] -0.462 | NADPH fluorescence slope [5] -4.8e-05 | slope [6] 0.00521 | outcome [7] | inhibition [8] -2.23% | inhibition [9] -15.7%
92.8%: nuclei count [2]
289: cell count [1]
112%: nuclei count [3]

OC(CNCCc1ccccc1)c1ccccc1 (stereo not given)
586: cell count [1]
91.9%: nuclei count [2]
55.2%: nuclei count [3]
inactive: inhibition [1] 11% | inhibition of aggregation [2] 14.9% | inhibition [3] 48.6% | fluorescence slope [4] -0.37 | NADPH fluorescence slope [5] -7.3e-05 | slope [6] 0.00466 | outcome [7] | inhibition [8] 11.9% | inhibition [9] 15.7%

Cc1oc2c(c1C(=O)NCc1ccccc1)CCCC2
130%: nuclei count [3]
108%: nuclei count [2]
437: cell count [1]
inactive: inhibition [1] 1.3% | inhibition of aggregation [2] -13.6% | inhibition [3] 4.8% | fluorescence slope [4] -0.464 | NADPH fluorescence slope [5] -4.8e-05 | slope [6] 0.00391 | outcome [7] | inhibition [8] 9.63% | inhibition [9] 4.5%

CCOCC(O)CS(=O)Cc1ccccc1 (stereo not given)
inactive: inhibition [1] -7.4% | inhibition of aggregation [2] 4.7% | inhibition [3] -38.6% | fluorescence slope [4] -0.358 | NADPH fluorescence slope [5] -6.9e-05 | slope [6] 0.00589 | outcome [7] | inhibition [8] 8.68% | inhibition [9] 14.1%
126%: nuclei count [3]
99.4%: nuclei count [2]
343: cell count [1]

CCn1c(SCC(=O)Nc2ccc3c(c2)OCO3)nnc1-c1cnccn1
542: cell count [1]
inactive: inhibition [1] -3.4% | inhibition of aggregation [2] 1.7% | inhibition [3] -72.2% | fluorescence slope [4] -0.437 | NADPH fluorescence slope [5] -5.6e-05 | slope [6] 0.00469 | outcome [7] | inhibition [8] 15.5% | inhibition [9] 16.7%
89.2%: nuclei count [2]
118%: nuclei count [3]

COc1ccc(OC)c(NC(=O)CS(=O)(=O)c2ccccc2)c1
107%: nuclei count [2]
410: cell count [1]
inactive: inhibition [1] -0.6% | inhibition of aggregation [2] -1.6% | inhibition [3] -66.5% | fluorescence slope [4] -0.438 | NADPH fluorescence slope [5] 1.3e-05 | slope [6] 0.00539 | outcome [7] | inhibition [8] -3.16% | inhibition [9] 6.62%
121%: nuclei count [3]

O=C(NCc1ccco1)c1cccc(S(=O)(=O)N2CCCCC2)c1
inactive: inhibition [1] -3.6% | inhibition of aggregation [2] -3.2% | inhibition [3] -87.1% | fluorescence slope [4] -0.462 | NADPH fluorescence slope [5] 3.8e-05 | slope [6] 0.00571 | outcome [7] | inhibition [8] -13.9% | inhibition [9] -7.47%
323: cell count [1]
120%: nuclei count [3]
112%: nuclei count [2]

COc1cccc(CN2C(=O)C3(C(C#N)=C(N)OC4=C3C(=O)CCC4)c3ccccc32)c1 (stereo not given)
77.7%: nuclei count [3]
352: cell count [1]
inactive: inhibition [1] -0.9% | inhibition of aggregation [2] -11.5% | inhibition [3] -15.9% | fluorescence slope [4] -0.414 | NADPH fluorescence slope [5] -5.5e-05 | slope [6] 0.00531 | outcome [7] | inhibition [8] 12.7% | inhibition [9] 14.6%
94.1%: nuclei count [2]

CCN(CC)C(c1ccc(C)cc1)c1nnnn1C1CCCCC1 (stereo not given)
438: cell count [1]
inactive: inhibition [1] -6.7% | inhibition of aggregation [2] 37.1% | inhibition [3] 60% | fluorescence slope [4] -0.399 | NADPH fluorescence slope [5] -6.9e-05 | slope [6] 0.00367 | outcome [7] | inhibition [8] 16.7% | inhibition [9] 25.8%
88.2%: nuclei count [3]
85.4%: nuclei count [2]

CCC(C(=O)NC(C)CCc1ccco1)n1nc(C)n2c(cc3occc32)c1=O (stereo not given)
inactive: inhibition [1] 6% | inhibition of aggregation [2] -13.2% | inhibition [3] -121% | fluorescence slope [4] -0.475 | NADPH fluorescence slope [5] -2e-05 | slope [6] 0.00405 | outcome [7] | inhibition [8] 2.28% | inhibition [9] 2.25%
84.5%: nuclei count [2]
488: cell count [1]
98.3%: nuclei count [3]

CSc1c(CC(=O)NCCO)n(C)c2ccccc12
88%: nuclei count [2]
105%: nuclei count [3]
575: cell count [1]
inactive: inhibition [1] -14% | inhibition of aggregation [2] 8.4% | inhibition [3] -3.5% | fluorescence slope [4] -0.338 | NADPH fluorescence slope [5] 1.3e-05 | slope [6] 0.005 | outcome [7] | inhibition [8] 1.14% | inhibition [9] 5.52%

Cc1cccc(N(CC(=O)N2CCCC2)S(=O)(=O)c2ccccc2)c1C
87.6%: nuclei count [2]
288: cell count [1]
98.1%: nuclei count [3]
inactive: inhibition [1] -2.3% | inhibition of aggregation [2] 23.9% | inhibition [3] -156% | fluorescence slope [4] -0.423 | NADPH fluorescence slope [5] -4.5e-05 | slope [6] 0.00511 | outcome [7] | inhibition [8] -11.4% | inhibition [9] -6.79%

O=C(CSc1nc2ccccc2c(=O)n1Cc1ccco1)NCc1ccccc1
399: cell count [1]
inactive: inhibition [1] -6.1% | inhibition of aggregation [2] 1.9% | inhibition [3] -6.6% | fluorescence slope [4] -0.439 | NADPH fluorescence slope [5] -4.9e-05 | slope [6] 0.0067 | outcome [7] | inhibition [8] 19.4% | inhibition [9] 9.86%
103%: nuclei count [3]
87.8%: nuclei count [2]

O=C1c2ccccc2NC(c2cccc(F)c2)N1Cc1ccco1 (stereo not given)
107%: nuclei count [3]
106%: nuclei count [2]
586: cell count [1]
inactive: inhibition [1] -32.4% | inhibition of aggregation [2] 10.2% | inhibition [3] -0.5% | fluorescence slope [4] -0.308 | NADPH fluorescence slope [5] -2.7e-05 | slope [6] 0.00344 | outcome [7] | inhibition [8] 16.4% | inhibition [9] 17.8%

CCN(C(=O)c1ccnc(C(C)(C)C)c1)c1ccccc1
99.8%: nuclei count [2]
128%: nuclei count [3]
inactive: inhibition [1] 4.4% | inhibition of aggregation [2] -6.8% | inhibition [3] -63.1% | fluorescence slope [4] -0.385 | NADPH fluorescence slope [5] -1.8e-05 | slope [6] 0.0045 | outcome [7] | inhibition [8] 13.6% | inhibition [9] 11.3%
334: cell count [1]

CC(=O)Nc1nnc(SCC(=O)NCC2CCCO2)s1 (stereo not given)
102%: nuclei count [2]
110%: nuclei count [3]
inactive: inhibition [1] 6% | inhibition of aggregation [2] -1.3% | inhibition [3] -123% | fluorescence slope [4] -0.413 | NADPH fluorescence slope [5] -3.1e-05 | slope [6] 0.00542 | outcome [7] | inhibition [8] -10.9% | inhibition [9] -9.89%
415: cell count [1]

COC(=O)c1[nH]c2ccc(C)cc2c1NC(=O)CN1CCC(C)CC1
103%: nuclei count [2]
340: cell count [1]
120%: nuclei count [3]
inactive: inhibition [1] -0.4% | inhibition of aggregation [2] 15.7% | inhibition [3] -18.4% | fluorescence slope [4] -0.337 | NADPH fluorescence slope [5] -5.5e-05 | slope [6] 0.00492 | outcome [7] | inhibition [8] 4.88% | inhibition [9] 2.95%

N#CCc1ccc(NC(=O)Nc2cccc(Cl)c2)cc1
321: cell count [1]
inactive: inhibition [1] -8.6% | inhibition of aggregation [2] -19.9% | inhibition [3] -112% | fluorescence slope [4] -0.46 | NADPH fluorescence slope [5] -5.6e-05 | slope [6] 0.00505 | outcome [7] | inhibition [8] -26.8% | inhibition [9] -62.7%
85.4%: nuclei count [2]
137%: nuclei count [3]

C1=C(CCNc2ncnc3c2cnn3-c2ccccc2)CCCC1
355: cell count [1]
124%: nuclei count [3]
91.5%: nuclei count [2]
inactive: inhibition [1] 2.8% | inhibition of aggregation [2] 17.1% | inhibition [3] -22.4% | fluorescence slope [4] -0.375 | NADPH fluorescence slope [5] -6.3e-05 | slope [6] 0.00514 | outcome [7] | inhibition [8] -36.5% | inhibition [9] -142%

CN(C)c1ccc(C2C3=C(CCCC3=O)OC3=C2C(=O)CCC3)cc1
inactive: inhibition [1] -6.3% | inhibition of aggregation [2] 8.9% | inhibition [3] -20.9% | fluorescence slope [4] -0.37 | NADPH fluorescence slope [5] -5.2e-05 | slope [6] 0.00729 | outcome [7] | inhibition [8] 14.3% | inhibition [9] 17%
571: cell count [1]
110%: nuclei count [3]
112%: nuclei count [2]

O=C(CSc1nnnn1-c1ccccc1)Nc1ccc(Cl)cc1
inactive: inhibition [1] -0.2% | inhibition of aggregation [2] 17.5% | inhibition [3] -73.4% | fluorescence slope [4] -0.377 | NADPH fluorescence slope [5] 4e-06 | slope [6] 0.00622 | outcome [7] | inhibition [8] -14.3% | inhibition [9] -15.3%
67.8%: nuclei count [3]
561: cell count [1]
108%: nuclei count [2]

Cc1nnc(NC(=O)CCC(=O)N2CCC(C)CC2)s1
355: cell count [1]
120%: nuclei count [3]
inactive: inhibition [1] -2% | inhibition of aggregation [2] -13.9% | inhibition [3] -84.2% | fluorescence slope [4] -0.465 | NADPH fluorescence slope [5] -4.6e-05 | slope [6] 0.0059 | outcome [7] | inhibition [8] 12.2% | inhibition [9] 14%
119%: nuclei count [2]

c1ccc(-c2nc3cnccn3c2Nc2ccc3c(c2)OCCO3)cc1
inactive: inhibition [1] -36.1% | inhibition of aggregation [2] 11.9% | inhibition [3] -20.7% | fluorescence slope [4] -0.202 | NADPH fluorescence slope [5] -6.7e-06 | slope [6] 0.00431 | outcome [7] | inhibition [8] 8.91% | inhibition [9] 11.5%
101%: nuclei count [2]
110%: nuclei count [3]
606: cell count [1]
